# In paper PMC2810120 (Chemical biology & drug design, 2009):
# Non-standard residues stand in square brackets, D forms with d. Residues, ends and D or L forms follow the SMILES beside them. *: point of attachment. pS = N[C@@H](COP(=O)(O)O)C(=O)O; pNA = O=[N+]([O-])c1ccc(N*)cc1
# Legend:
# [1] = Plasma stability assay; format: in vitro ADME; conditions: rat plasma, 37 °C, 20 μM, after 30 min
# In short: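 Test compound at 20 μM final is incubated in fresh rat plasma at 37 °C. Samples are stopped at 0, 30 and 60 min with two volumes of methanol containing internal standard, then protein is precipitated and samples centrifuged for LC-MS. % parent remaining is taken against the 0 min sample from peak-area ratios to the internal standard. Run in duplicate with a plasma-labile positive control.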
# [2] = Parallel artificial membrane permeation assay; format: in vitro ADME; conditions: 100 μM compound, pH 7.2, acceptor concentration after 8 h
# In short: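 Lipid-impregnated hydrophobic filter (lipid applied in chloroform, solvent fully evaporated) separates donor from acceptor wells of phosphate buffer pH 7.2. Test compound is added at 100 μM to the donor side, with stock DMSO <5%. A membrane-free equilibrium well is run in parallel. Acceptor and equilibrium concentrations are measured by LC-MS AUC. % flux is the acceptor concentration after 8 h relative to the membrane-free reference well.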
# [3] = target: human Pin1 (human) (UniProt Q13526); assay: NMR titration
# Sequence of UniProt Q13526 (Q13526 whole entry): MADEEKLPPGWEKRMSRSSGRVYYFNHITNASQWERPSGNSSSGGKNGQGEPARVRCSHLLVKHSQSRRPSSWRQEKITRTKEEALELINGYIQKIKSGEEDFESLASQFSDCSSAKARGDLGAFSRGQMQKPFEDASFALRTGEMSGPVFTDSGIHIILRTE
Kd [3] [µM],Compound,plasma stability [1],PAMPA FLUX (%) [2] [%]
,N=C(N)NCCC[C@H](NC(=O)[C@@H]1CCCN1C(=O)[C@H](COP(=O)(O)O)NC(=O)[C@H](Cc1ccc(O)cc1)NC(=O)[C@H](Cc1ccccc1)NC(=O)[C@@H](N)Cc1c[nH]c2ccccc12)C(=O)Nc1ccc([N+](=O)[O-])cc1 [Pintide] (H-WFY[pS]PR-pNA; N-terminus and C-terminus assumed),rapidly degraded,14
323,Pintide (peptide),,
